The record followed here is ChEMBL document CHEMBL2321659, “Design, synthesis, and biological evaluation of indenoisoquinoline rexinoids with chemopreventive potential” (J Med Chem, 2013).

Data set [1] deals with T1, Retinoic acid receptor RXR-alpha (Homo sapiens) (UniProt P19793).
T1 sequence (whole entry): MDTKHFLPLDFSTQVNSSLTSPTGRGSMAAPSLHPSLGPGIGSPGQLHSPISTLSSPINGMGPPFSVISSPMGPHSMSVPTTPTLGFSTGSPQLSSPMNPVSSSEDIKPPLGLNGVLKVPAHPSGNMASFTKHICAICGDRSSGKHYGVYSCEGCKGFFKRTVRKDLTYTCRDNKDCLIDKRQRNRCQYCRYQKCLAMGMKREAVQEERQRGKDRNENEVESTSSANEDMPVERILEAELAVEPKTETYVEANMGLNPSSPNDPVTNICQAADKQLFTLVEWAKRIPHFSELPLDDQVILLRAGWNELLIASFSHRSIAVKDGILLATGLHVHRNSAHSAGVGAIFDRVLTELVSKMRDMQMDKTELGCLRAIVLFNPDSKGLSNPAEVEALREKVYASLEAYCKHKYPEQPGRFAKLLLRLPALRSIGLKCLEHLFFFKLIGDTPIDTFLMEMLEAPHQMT
The experiment in a line: Activation of human RXRalpha activity expressed in COS1 cells assessed as induction ratio at 50 uM after 12 hrs by RXRE-luciferase reporter gene assay relative to untreated control. Type of data set: cell-based. To be noted: COS-1. A digest of the protocol:
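COS-1 cells transiently co-transfected per well with 100 ng RXRE-firefly luciferase reporter, 50 ng human RXRα expression vector and 3 ng Renilla luciferase vector using Lipofectamine 2000 for 24 h, then exposed to compound for a further 12 h. Dual-luciferase read-out. Induction ratio taken at 50 µM test concentration.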
(In general: In a reporter assay the amount or activity of a reporter protein is the signal.)

The nature of data set [2]: Cytotoxicity against African green monkey COS1 cells assessed as cell survival. Type of data set: cell-based. The arrangement: concentration or dose not given beside the values. To be noted: chlorocebus aethiops, COS-1 cells; read-out: Activity.
For data set [3], the target named is T1, Retinoic acid receptor RXR-alpha (Homo sapiens). Description: Binding affinity to RXRalpha (unknown origin) at 10 uM after 2 hrs by ultrafiltration LC-MS/MS analysis relative to control. A digest of the protocol:
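Purified RXRα (10 µM stock in 50 mM Tris-HCl pH 7.5, 50 mM KCl, 1 mM EDTA) incubated with ligand (final 10 µM, DMSO) for 2 h at room temperature. Then 10 kDa ultrafiltration at 4 °C, three ammonium acetate pH 7.5 washes, release with 90% methanol, UHPLC-MS/MS (SRM). Binding ratio is peak area versus denatured-RXRα (60–70 °C, 15 min) control.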

Data set [4] addresses T2, Retinoic acid receptor RXR-alpha (Homo sapiens, UniProt P19793).
T2 sequence (P19793 whole entry): T1 sequence (whole entry)
Description: Activation of human RXRalpha activity expressed in COS1 cells after 12 hrs by RXRE-luciferase reporter gene assay. Type of data set: cell-based, COS-1.

Data set [5] has as its target T3, Vitamin D3 receptor (Homo sapiens) (UniProt P11473).
T3 sequence (whole entry): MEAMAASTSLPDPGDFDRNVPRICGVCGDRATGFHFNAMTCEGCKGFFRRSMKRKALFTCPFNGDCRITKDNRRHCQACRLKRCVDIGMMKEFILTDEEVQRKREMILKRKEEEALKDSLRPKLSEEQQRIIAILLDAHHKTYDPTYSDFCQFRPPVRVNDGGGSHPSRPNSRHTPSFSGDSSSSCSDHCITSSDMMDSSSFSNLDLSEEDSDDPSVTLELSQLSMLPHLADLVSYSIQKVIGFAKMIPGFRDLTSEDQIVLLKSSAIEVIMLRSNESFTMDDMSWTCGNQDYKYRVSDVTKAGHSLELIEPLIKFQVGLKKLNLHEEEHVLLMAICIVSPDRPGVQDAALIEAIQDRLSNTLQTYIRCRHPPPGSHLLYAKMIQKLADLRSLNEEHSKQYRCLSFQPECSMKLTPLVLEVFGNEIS
Description: Binding affinity to VDR (unknown origin) after 30 mins by ultrafiltration LC-MS/MS analysis relative to 6-(6-aminohexyl)-5H-indeno[1,2-c]isoquinoline-5,11(6H)-dione. Also on record: Activity: concentration or dose not given beside the values. A digest of the protocol:
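Recombinant VDR incubated with ligand in 20 µL for 30 min at 37 °C in the dark with shaking. Then ultrafiltration at 4 °C and rinses with cold 50 mM ammonium acetate/0.1 mM NaCl pH 8.0. Bound ligand released with methanol containing genistein, dried under N2 and quantified by LC-MS. Controls were boiled hVDR or no protein.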

The test system of data set [6] is HL-60. Description: Cell cycle arrest in human HL60 cells assessed as accumulation at subG1 phase at 250 nM relative to control. Type of data set: functional.
Data set [7] relates to HL-60. Description: Cell cycle arrest in human HL60 cells assessed as accumulation at subG1 phase at 13 nM relative to control. Type of data set: functional.
Data set [8] concerns the target T3, Vitamin D3 receptor (Homo sapiens). Description: Binding affinity to VDR (unknown origin) assessed as inhibition of curcumin binding after 30 mins by ultrafiltration LC-MS/MS analysis.
Data set [9] has as its system HL-60. Description: Cytotoxicity against human HL60 cells assessed as inhibition of cell proliferation after 96 hrs. Type of data set: functional, cell-based. To be noted: HL-60, 96 h.

Molecules are shown by their SMILES. Calls of active or inactive are those of the source. The calls are words filed in the database; no cut-off is given here.

With `CN(C)c1ccc2c3c(n(CCCN)c(=O)c2c1)-c1ccccc1C3=O`, the Ratio in [1] was below 1. The viability in data set [2] came to 30.6%.
As usually defined, the EC50 is the concentration at which the effect is half-maximal. With `CN(C)CCCn1c2c(c3ccc(N)cc3c1=O)C(=O)c1ccccc1-2`, the fold change (FC) in data set [3] stood at 2.5. The compound also registered a concentration giving a half-maximal response (EC50) in data set [4] of 7 µM. Moreover, the Ratio in data set [1] is above 1. In [5], the Activity came out at 21.4% and the fold change (FC) was 0.214. Moreover, in data set [2], the viability amounted to 53.7%.
Regarding `CCOC(=O)CNc1ccc2c3c(n(CCCN)c(=O)c2c1)-c1ccccc1C3=O`, the outcome in [3] was inactive. Besides, the Ratio in [1] was below 1. Moreover, in data set [5], the Activity turned out to be 1.62% and the fold change (FC) is 0.0162. Moreover, the viability in data set [2] is 22.2%.
On to `CN(C)CCCn1c2c(c3ccc([N+](=O)[O-])cc3c1=O)C(=O)c1ccccc1-2`, for which the Ratio in data set [1] is below 1. In [2], the viability came to 83.7%.
In data set [4], `CC(=O)Nc1ccc2c3c(n(CCCN)c(=O)c2c1)-c1ccccc1C3=O` showed an EC50 above 34.7 µM. Besides, the viability in data set [2] was determined as 69.2%.
On to `NCCCCn1c2c(c3ccccc3c1=O)C(=O)c1ccccc1-2`, for which a half-maximal effect in data set [4] (EC50) was put at 11.3 µM. Moreover, the Ratio in data set [1] turned out to be 9.9. In [5], the Activity was 35.3% and the fold change (FC) was determined as 0.353. Moreover, the viability in data set [2] worked out at 53.8%.
The compound `COC(=O)c1ccc2c3c(n(CCCN(C)C)c(=O)c2c1)-c1ccccc1C3=O` showed an EC50 in data set [4] of 19.5 µM. For the same compound, the Ratio in data set [1] is above 1. For the same compound, the viability in data set [2] was found to be 21.7%.
Broadly, the IC50 is the concentration that gives 50% inhibition. Compound `NCCCn1c2c(c3ccc(N)cc3c1=O)C(=O)c1ccccc1-2` displayed an EC50 in data set [4] of 4.4 µM. The Activity in data set [6] was determined as 28.7%; in data set [7], 4.5%. Also, the inhibition result in data set [8] was “inactive”. Besides, the viability in [2] was found to be 52.1%. Also, in data set [9], the IC50 is 0.092 µM.
Compound `NCCCn1c2c(c3ccc(NCC(=O)O)cc3c1=O)C(=O)c1ccccc1-2` yielded an EC50 in data set [4] of 8.4 µM. In data set [1], the Ratio is above 1. Besides, in [2], the viability is 61.2%.
Turning to `COC(=O)/C=C/c1ccc2c3c(n(CCCN)c(=O)c2c1)-c1ccccc1C3=O`, the Ratio in data set [1] was below 1. For the same compound, the viability in data set [2] came to 90.4%.
Take `CNCCCn1c2c(c3ccccc3c1=O)C(=O)c1ccccc1-2`: in data set [3], the fold change (FC) is 7.6. Also, the EC50 in data set [4] was 9.22 µM. Also, in data set [1], the Ratio is above 1. Also, the viability in data set [2] was determined as 51.2%.
For `O=C(O)CCn1c2c(c3ccc(Br)cc3c1=O)C(=O)c1ccccc1-2`, in data set [1], the Ratio is below 1. Besides, the viability in data set [2] turned out to be 98%.
On the same counts, the results for `O=C1c2ccccc2-c2c1c1ccc(Br)cc1c(=O)n2CCCN1CCOCC1` are below 1 and 100%.
On the same counts, the results for `O=C1c2ccccc2-c2c1c1ccccc1c(=O)n2CCCn1ccnc1` are below 1 and 100%.
The corresponding values for `COc1cc2c3c(n(CCCN)c(=O)c2cc1OC)-c1ccc(F)cc1C3=O` are below 1 and 23.8%.
`NCCn1c2c(c3ccccc3c1=O)C(=O)c1ccccc1-2`: a half-maximal effect in data set [4] (EC50) was put at 15.9 µM. For the same compound, the Ratio in data set [1] came out at 8.2. For the same compound, the viability in [2] is 30.7%.
Regarding `CNCCCn1c2c(c3ccc([N+](=O)[O-])cc3c1=O)C(=O)c1ccccc1-2`, the Ratio in data set [1] is below 1. For the same compound, the viability in data set [2] is 33.1%.
Take `NCCCn1c2c(c3ccc(N)cc3c1=O)Cc1ccccc1-2`: the EC50 in data set [4] is 10 µM. Further, in [1], the Ratio was above 1. For the same compound, in data set [5], the Activity worked out at 15.1% and the fold change (FC) was found to be 0.151. Further, the viability in [2] worked out at 49.3%.
In data set [4], `CN(C)CCCn1c2c(c3ccc(Br)cc3c1=O)C(=O)c1ccccc1-2` showed an EC50 of 18.4 µM. For the same compound, the Ratio in [1] was above 1. Further, the viability in data set [2] amounted to 48.5%.
On the same counts, the results for `COc1ccc2c(c1)C(=O)c1c-2n(CCCN)c(=O)c2ccccc12` are 4.84 µM, above 1 and 46.8%.
`NCCCCCn1c2c(c3ccccc3c1=O)C(=O)c1ccccc1-2`: the midpoint of the response in data set [4], the EC50, lay at 12.2 µM. Moreover, the Ratio in data set [1] is 4.9. Further, in data set [5], the Activity came to 83.8% and the fold change (FC) is 0.838. Further, the viability in [2] came to 40.7%.
As to `CN(C)CCCn1c2c(c3ccccc3c1=O)C(=O)c1ccccc1-2`, in data set [3], the fold change (FC) was found to be 2.6. Besides, the EC50 in data set [4] was 9.6 µM. Moreover, the Ratio in [1] is above 1. The viability in data set [2] is 52.5%.
For the compound `NCCCCCCn1c2c(c3ccccc3c1=O)C(=O)c1ccccc1-2`, the EC50 in data set [4] came out at 16.4 µM. In addition, the Ratio in data set [1] is 6.7. In data set [5], the Activity was determined as 100% and the fold change (FC) was 1. In addition, in data set [2], the viability is 24.9%.
Regarding `C[N+](C)(C)CCCn1c2c(c3ccccc3c1=O)C(=O)c1ccccc1-2`, the Ratio in data set [1] is below 1. Besides, the viability in [2] is 99.4%.
The compound `NCCCn1c2c(c3ccccc3c1=O)C(=O)c1ccccc1-2` came in with a concentration giving a half-maximal response (EC50) in data set [4] of 8.66 µM. Moreover, the Ratio in data set [1] stood at 11.4. Moreover, in data set [5], the Activity was 42.7% and the fold change (FC) stood at 0.427. Also, in data set [2], the viability was 50.8%.
In the case of `COC(=O)c1ccc2c3c(n(CCCN)c(=O)c2c1)-c1ccccc1C3=O`, the Ratio in data set [1] is below 1. Besides, the viability in [2] is 55%.
The corresponding values for `NCCCn1c2c(c3ccc([N+](=O)[O-])cc3c1=O)C(=O)c1ccccc1-2` are below 1 and 32.1%.
Turning to `COC(=O)CC(=O)Nc1ccc2c3c(n(CCCN)c(=O)c2c1)-c1ccccc1C3=O`, the fold change (FC) in data set [3] worked out at 1.7. In addition, in data set [4], the half-maximal effective concentration (EC50) was above 44.5 µM. Further, the Ratio in [1] was above 1. Further, the viability in data set [2] is 85%.
On to `CNCCCn1c2c(c3ccc(Br)cc3c1=O)C(=O)c1ccccc1-2`, for which the concentration giving a half-maximal response (EC50) in data set [4] is 10.7 µM. The Ratio in data set [1] was above 1. In addition, in data set [2], the viability was 31.3%.
The corresponding values for `CN(C)CCCn1c2c(c3ccc(C#N)cc3c1=O)C(=O)c1ccccc1-2` are above 20.7 µM, above 1 and 54.8%.
For `NCCCn1c2c(c3ccc(C(=O)O)cc3c1=O)C(=O)c1ccccc1-2`, the Ratio in data set [1] is below 1. In addition, the viability in data set [2] turned out to be 83.7%.
